Consider 23 sequences from the EternaBench riboswitch data.

For series [1], the system named is MS2 coat protein. Put plainly: apparent Kd, MS2 coat protein; higher = weaker binding; RNA-MaP array. In outline: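 Apparent Kd is the median of per-cluster binding-curve fits for designed RNAs transcribed from sequenced DNA templates on an Illumina sequencing chip. The RNAs were incubated at room temperature with fluorescently labeled MS2 coat protein at 1.5 nM to 3 μM, with or without input ligand, and designs measured on fewer than 10 clusters were excluded.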

Series [2] deals with MS2 coat protein. Put plainly: apparent Kd, MS2 coat protein; higher = weaker binding; RNA-MaP array; FMN 200 µM where present. The gist of the method: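 The apparent Kd comes from binding curves fitted cluster by cluster, filtered, and summarised as a median. Those curves followed SNAP-549-labelled MS2 coat protein from 0.7 or 1.5 nM, doubling to 3 µM, on Illumina sequencing-chip clusters where stalled E. coli RNA polymerase had transcribed the designs, without and then with constant ligand. The buffer was 100 mM Tris-HCl pH 7.5, 80 mM KCl, 4 mM MgCl2, BSA, DTT, yeast tRNA and Tween-20, and green signal was normalised to red-channel RNA signal and control-cluster median Fmax.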

Where [3] appears, read: designed as: OFF switch for flavin mononucleotide, no ligand.
Where [4] appears, read: ligand present: flavin mononucleotide, designed as: OFF switch for flavin mononucleotide.
[5] abbreviates: designed as: ON switch for flavin mononucleotide, no ligand.
[6] abbreviates: ligand present: flavin mononucleotide, designed as: ON switch for flavin mononucleotide.

The apparent Kd is a dissociation constant that holds for the conditions of the assay. Regarding “UGACCAUGCGAGAAGGCGUACAUGAGGAUCACCCAUGUUCGUAGAACAAUCGGGUAAGCAUGGCACGAGGAUAUCGCCAAUGCC”, the “apparent Kd” value in series [1] (setting [3]) was 23.1 nM; in series [1] (setting [4]), 93.6 nM.
In the case of “UUCUUACAUGAGGAUCACCCAUGUUCUGAUAGAGCAGGAUAUGAUGGUUAGAAGUAGAAAUCAGAAGGGCUCCAUG”, the “apparent Kd” value was 100 nM in series [1] (setting [5]) and 19.8 nM in series [1] (setting [6]).
In the case of “UCCACACAUGAGGAUCACCCAUGUUGACAUUAUUGAGGAUAUCGGAGUGAAGGUUCGGUUCGAGAAGGCAACCAGA”, the “apparent Kd” value stood at 19.8 nM in series [1] (setting [5]) and 14.8 nM in series [1] (setting [6]).
Take “AUAUGCGAUUGAGGAUAUAGGGAGAGGCUAACUCUAGAAGGCAAUGUAUGGAAUAGCUUACACAUGAGGAUCACCCAUGUUGCU”: the results for the “apparent Kd” value in series [1] (setting [5]) and in series [1] (setting [6]) were 9.73 nM and 7.27 nM, respectively.
Regarding “CGUUCCAGGGAGAAGGGCUACAAGAUCUUUCCAGCAGGAUAUCCCAACAUGAGGAUCACCCAUGUAGUCGUGUUAUUGGCUAUA”, the “apparent Kd” value is 243 nM in series [1] (setting [5]) and 86.4 nM in series [1] (setting [6]).
“ACAUGAGGAUCACCCAUGUGCCUCGAUAGGUAACUGAGACCCAGAAGGCCAGCGCGUUGCGCCUUGGAGGAUAUGGCAAACAAG”: the results for the “apparent Kd” value in series [1] (setting [5]) and in series [1] (setting [6]) were 34.5 nM and 19.7 nM, respectively.
For the sequence “UAGUACCAAGUGAGGAUAUCUAAAGUCUAUGAAAGAGAGAAGGCACAUGAGGAUCACCCAUGUAACUAGGUGGG”, the “apparent Kd” value in series [1] (setting [3]) was determined as 152 nM; in series [1] (setting [4]), 162 nM.
Take “GUGCGCGUAAAAGGAUAUUCGGAUGAUAGAACUCGAAACUACAUGAGGAUCACCCAUGUCAAGAAGAAGAAGGUUUGGCGAAAU”: the figures for the “apparent Kd” value in series [1] (setting [3]) and in series [1] (setting [4]) were 57.1 nM and 31.7 nM, respectively.
“GUAUGGCUCGAGGAUAUGUACGUAGGAGACUAGACAGAAGGCGAUACAUGAGGAUCACCCAUGUCCUAUUAACC”: the “apparent Kd” value in series [1] (setting [3]) was 188 nM; in series [1] (setting [4]), 129 nM.
“GGUCCCAUGCGACAGGAUAUUGGAUGCAGCACAUGAGGAUCACCCAUGUAUACAGUUAUGGAUAACAAGAAGGGUCGCUUUGCAUA”: the figures for the “apparent Kd” value in series [1] (setting [5]) and in series [1] (setting [6]) were 45.3 nM and 15.2 nM, respectively.
With “CACGAUCGAGAAGAGUGCAACAUGAGGAUCACCCAUGUAUUCAGAAGGGCCACGACCUUAGUAGGGCAGGAUAUGAUACGAUAC”, the “apparent Kd” value came out at 26.2 nM in series [1] (setting [5]) and 19.9 nM in series [1] (setting [6]).
On to “AAUCUGAUUGCGGCCGCCACUAAUUUUCCAUGAGUAUUGCAAUUACAUGAGGAUCACCCAUGUCAUAGGACCGGGCAUGACAUCU”, for which the “apparent Kd” value in series [1] (designed as: ON switch for tryptophan, no ligand) was 303 nM; in series [1] (ligand present: tryptophan, designed as: ON switch for tryptophan), 240 nM.
As to “AUGACUCGUGUUAGGAUAUCUUCGGCGUGGCUGAUGGAGAAGGGACAUGAGGAUCACCCAUGUAUCCUGGUCGG”, the “apparent Kd” value in series [2] (setting [3]) worked out at 71.3 nM; in series [2] (setting [4]), 123 nM.
On the same counts, the results for “AGGUUGUGAGGAUAUUAGUUAUAUGAAUGGAGGAGUAUGGCUGAGAAGGCACAUGAGGAUCACCCAUGUAGAUC” are 120 nM and 420 nM.
Regarding “GAUUAACAUGAGGAUCACCCAUGUCGUAUUAUGGGAGGAUAUACGUGGACCGUAGUCCGCGUAGAAGGCCUAAUUG”, the results for the “apparent Kd” value in series [2] (setting [5]) and in series [2] (setting [6]) were 93.8 nM and 28.7 nM, respectively.
As to “GUAGCUAUCGGAGGAUAUUCAUACCGAAAACGGACAUGAGGAUCACCCAUGUGGCGAAAGUCUUGGGAGAAGGCCGAUAGCUAC”, the “apparent Kd” value in series [2] (setting [5]) came to 39.2 nM; in series [2] (setting [6]), 7.62 nM.
In the case of “UUUUAUGUCAAAGGAUAUAUAAAUAAAUUUAUAACAUGAGGAUCACCCAUGUACUUUAGUAUGAGGUAGAAGGUUGAUAAGAGA”, the “apparent Kd” value in series [2] (setting [5]) came to 35.4 nM; in series [2] (setting [6]) it was 23.3 nM.
For the sequence “GGAUGACAAAGUCAUCCUUAACGAACAUGAGGAUCACCCAUGUAGGAUAUGCUACUGAAACAGUAGCAGAAGGACAUGUGUCUU”, the “apparent Kd” value in series [2] (setting [3]) is 29.7 nM; in series [2] (setting [4]), 130 nM.
On to “UGAUCUUGGGUCAGGAUAUGCUGGUAUUUUUGCCAGCAGAAGGGACAUGAGGAUCACCCAUGUUCUUGGUUUUU”, for which the “apparent Kd” value was 11.7 nM in series [2] (setting [3]) and 14.9 nM in series [2] (setting [4]).
“UUGGGAUGCAAGAAGGGUGACAUGAGGAUCACCCAUGUGUUGUGAAGUCUCGAGAUUUUAUGACCAUAGGAUAUUGCACCGAAC”: the “apparent Kd” value in series [2] (setting [5]) is 31.6 nM; in series [2] (setting [6]), 21.6 nM.
Turning to “AAGGUGUUAGGAUAUCGGAGUUUGAGGCAGACGGGAAUUUUCGAGAAGGAACAUGAGGAUCACCCAUGUAGUAU”, the “apparent Kd” value is 24.1 nM in series [2] (setting [3]) and 24.8 nM in series [2] (setting [4]).
For “UGCGUACAAGCAAACAUGAGGAUCACCCAUGUGGUCUUAUGCGAGGAUAUCGGGAAGGAGGAUUCCGAGAAGGUGCGGUGAGCC”, the “apparent Kd” value was determined as 31.4 nM in series [2] (setting [5]) and 26.5 nM in series [2] (setting [6]).
For “AGCUAGUACGAAGGAUAUACAAACAUGAGGAUCACCCAUGUAUACAUGGUUUGAUGAGACUACAUGUAGAAGGUCGUACUAGCA”, the “apparent Kd” value in series [2] (setting [5]) is 506 nM; in series [2] (setting [6]), 796 nM.
